Test results from ChEMBL document CHEMBL4152228, “Structural-based design, synthesis, and antitumor activity of novel alloxazine analogues with potential selective kinase inhibition” (Eur J Med Chem, 2018).

Experiments:
[1] = target: Mitogen-activated protein kinase 3 (Homo sapiens) (UniProt P27361); assay: Inhibition of ERK1 (unknown origin) at 10 uM by [33P]-ATP radiometric assay
In short: (§1)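 Radiometric kinase profiling: purified recombinant kinase (~10–50 nM final) with substrate, assay buffer and compound at 10 µM (control 10% DMSO). Started with 33P-ATP (50 µM stock, 0.8 µCi), run 30 min at ambient temperature, then spotted onto P81 phosphocellulose and washed in 1% phosphoric acid. Scintillation counted, no-substrate blank subtracted, single measurement, result given as % change versus control.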

[2] = test system: MCF7; assay: Antiproliferative activity against human MCF7 cells after 72 hrs by MTT assay; format: functional, cell-based; details: MCF7, 72 h
In short: (§2)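 MTT viability assay. Cells grown in RPMI-1640 with 10% heat-inactivated FBS, L-glutamine and 1% penicillin/streptomycin, used within 20 passages. Seeded at 5×10^3 cells/well, left overnight at 37 °C, then exposed to final concentrations of 0.005–50 µM (0.1% DMSO) for up to 72 h. MTT added for 3 h, formazan dissolved in DMSO, absorbance read at 550 nm. IC50 derived relative to untreated controls.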

[3] = target: Hepatocyte growth factor receptor (Homo sapiens) (UniProt P08581); assay: Inhibition of MET (unknown origin) at 10 uM by [33P]-ATP radiometric assay; in short: as §1
[4] = test system: K562; assay: Antiproliferative activity against human K562 cells after 72 hrs by MTT assay; format: functional, cell-based; details: K562, 72 h
[5] = target: Fibroblast growth factor receptor 1 (Homo sapiens) (UniProt P11362); assay: Inhibition of FGFR1 (unknown origin) at 10 uM by [33P]-ATP radiometric assay; in short: as §1
[6] = test system: A2780; assay: Antiproliferative activity against human A2780 cells after 72 hrs by MTT assay; format: functional, cell-based; details: A2780, 72 h; in short: as §2
[7] = target: Epidermal growth factor receptor (Homo sapiens) (UniProt P00533); assay: Inhibition of EGFR (unknown origin) at 10 uM by [33P]-ATP radiometric assay; in short: as §1
[8] = target: Mitogen-activated protein kinase 8 (Homo sapiens) (UniProt P45983); assay: Inhibition of JNK1 (unknown origin) at 10 uM by [33P]-ATP radiometric assay; in short: as §1
[9] = target: Mast/stem cell growth factor receptor Kit (Homo sapiens) (UniProt P10721); assay: Inhibition of c-KIT (unknown origin) at 10 uM by [33P]-ATP radiometric assay
In short: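 Radiometric kinase profiling: purified recombinant kinase (~10–50 nM final) with substrate, assay buffer and compound at 10 µM (control 10% DMSO). Started with 33P-ATP (50 µM stock, 0.8 µCi), run 30 min at ambient temperature, then spotted onto P81 phosphocellulose and washed in 1% phosphoric acid.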

[10] = target: Receptor tyrosine-protein kinase erbB-2 (Homo sapiens) (UniProt P04626); assay: Inhibition of HER2 (unknown origin) at 10 uM by [33P]-ATP radiometric assay; in short: as §1
[11] = target: Cyclin-dependent kinase 16 (Homo sapiens) (UniProt Q00536); assay: Inhibition of CDK16 (unknown origin) at 10 uM by [33P]-ATP radiometric assay; in short: as §1
[12] = target: Calcium/calmodulin-dependent protein kinase type 1 (Homo sapiens) (UniProt Q14012); assay: Inhibition of CAMK1 (unknown origin) at 10 uM by [33P]-ATP radiometric assay; in short: as §1
[13] = test system: HCT-116; assay: Antiproliferative activity against human HCT116 cells after 72 hrs by MTT assay; format: functional, cell-based; details: HCT-116, 72 h; in short: as §2
[14] = target: Protein kinase C beta type (Homo sapiens) (UniProt P05771); assay: Inhibition of PCK-beta2 (unknown origin) at 10 uM by [33P]-ATP radiometric assay; in short: as §1
[15] = Antiproliferative activity against human WM793B cells after 72 hrs by MTT assay; format: functional, cell-based; in short: as §2
[16] = target: Calcium/calmodulin-dependent protein kinase type II subunit alpha (Homo sapiens) (UniProt Q9UQM7); assay: Inhibition of CAMK2-alpha (unknown origin) at 10 uM by [33P]-ATP radiometric assay; in short: as §1
[17] = target: Activin receptor type-2A (Homo sapiens) (UniProt P27037); assay: Inhibition of ACVR2A (unknown origin) at 10 uM by [33P]-ATP radiometric assay; in short: as §1
[18] = target: Casein kinase I isoform alpha (Homo sapiens) (UniProt P48729); assay: Inhibition of CK1alpha1 (unknown origin) at 10 uM by [33P]-ATP radiometric assay; in short: as §1

Chain of Epidermal growth factor receptor (Homo sapiens) (P00533 whole entry): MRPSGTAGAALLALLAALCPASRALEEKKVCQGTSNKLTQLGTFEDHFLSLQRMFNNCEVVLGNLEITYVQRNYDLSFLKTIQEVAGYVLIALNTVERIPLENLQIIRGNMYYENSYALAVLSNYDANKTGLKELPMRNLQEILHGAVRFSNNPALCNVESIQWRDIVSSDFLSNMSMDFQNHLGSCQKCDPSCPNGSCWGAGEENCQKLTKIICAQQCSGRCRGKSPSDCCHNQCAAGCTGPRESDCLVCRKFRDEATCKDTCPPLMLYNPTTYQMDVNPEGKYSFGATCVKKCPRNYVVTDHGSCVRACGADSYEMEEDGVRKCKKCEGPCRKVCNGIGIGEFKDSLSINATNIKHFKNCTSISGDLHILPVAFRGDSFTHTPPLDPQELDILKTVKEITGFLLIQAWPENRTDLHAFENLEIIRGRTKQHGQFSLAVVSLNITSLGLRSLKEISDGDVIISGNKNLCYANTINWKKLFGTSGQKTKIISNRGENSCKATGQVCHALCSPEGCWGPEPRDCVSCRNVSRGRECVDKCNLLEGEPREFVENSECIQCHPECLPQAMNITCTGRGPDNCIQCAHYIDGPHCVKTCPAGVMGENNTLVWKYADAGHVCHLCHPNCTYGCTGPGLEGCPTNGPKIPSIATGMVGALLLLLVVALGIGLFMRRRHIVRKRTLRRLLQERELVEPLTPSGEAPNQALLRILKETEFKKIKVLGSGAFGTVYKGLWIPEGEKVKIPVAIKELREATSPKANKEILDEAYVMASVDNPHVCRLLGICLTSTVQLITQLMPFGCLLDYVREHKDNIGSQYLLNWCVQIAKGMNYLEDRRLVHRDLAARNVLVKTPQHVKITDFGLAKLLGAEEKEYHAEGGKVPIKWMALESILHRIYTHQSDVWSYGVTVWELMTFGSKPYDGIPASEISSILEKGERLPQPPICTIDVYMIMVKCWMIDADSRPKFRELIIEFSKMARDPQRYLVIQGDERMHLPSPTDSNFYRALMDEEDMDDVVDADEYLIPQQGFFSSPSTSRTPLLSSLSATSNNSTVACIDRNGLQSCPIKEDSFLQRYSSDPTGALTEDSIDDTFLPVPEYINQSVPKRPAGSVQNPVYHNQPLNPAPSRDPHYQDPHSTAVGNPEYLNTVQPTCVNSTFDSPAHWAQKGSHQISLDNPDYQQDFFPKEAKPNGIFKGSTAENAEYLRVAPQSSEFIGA
Chain of Calcium/calmodulin-dependent protein kinase type II subunit alpha (Homo sapiens) (Q9UQM7 whole entry): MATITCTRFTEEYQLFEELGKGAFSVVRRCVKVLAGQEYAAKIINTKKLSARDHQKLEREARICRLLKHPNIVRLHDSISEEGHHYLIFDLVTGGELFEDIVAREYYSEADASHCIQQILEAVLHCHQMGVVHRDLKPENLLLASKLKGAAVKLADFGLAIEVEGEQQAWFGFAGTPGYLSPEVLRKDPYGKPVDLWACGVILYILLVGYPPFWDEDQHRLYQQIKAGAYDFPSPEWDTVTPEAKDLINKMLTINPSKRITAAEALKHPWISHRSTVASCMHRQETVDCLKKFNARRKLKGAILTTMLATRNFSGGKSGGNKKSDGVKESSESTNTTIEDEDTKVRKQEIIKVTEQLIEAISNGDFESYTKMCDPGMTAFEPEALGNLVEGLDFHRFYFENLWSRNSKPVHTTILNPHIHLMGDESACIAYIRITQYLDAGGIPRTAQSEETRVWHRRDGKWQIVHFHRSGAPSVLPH
Chain of Cyclin-dependent kinase 16 (Homo sapiens) (Q00536 whole entry): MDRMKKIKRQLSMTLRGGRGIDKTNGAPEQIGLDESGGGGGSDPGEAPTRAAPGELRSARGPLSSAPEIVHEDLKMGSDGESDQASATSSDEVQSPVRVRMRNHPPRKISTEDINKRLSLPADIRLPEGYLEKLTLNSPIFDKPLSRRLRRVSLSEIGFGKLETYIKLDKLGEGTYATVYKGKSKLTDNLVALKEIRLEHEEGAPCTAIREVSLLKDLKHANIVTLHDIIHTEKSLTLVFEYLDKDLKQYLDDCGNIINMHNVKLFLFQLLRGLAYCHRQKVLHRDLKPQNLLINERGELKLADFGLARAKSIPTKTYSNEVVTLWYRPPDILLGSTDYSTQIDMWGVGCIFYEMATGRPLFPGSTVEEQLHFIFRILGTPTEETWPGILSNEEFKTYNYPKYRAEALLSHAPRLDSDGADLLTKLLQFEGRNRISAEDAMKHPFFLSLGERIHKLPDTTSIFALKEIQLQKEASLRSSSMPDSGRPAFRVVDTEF
Chain of Mitogen-activated protein kinase 3 (Homo sapiens) (P27361 whole entry): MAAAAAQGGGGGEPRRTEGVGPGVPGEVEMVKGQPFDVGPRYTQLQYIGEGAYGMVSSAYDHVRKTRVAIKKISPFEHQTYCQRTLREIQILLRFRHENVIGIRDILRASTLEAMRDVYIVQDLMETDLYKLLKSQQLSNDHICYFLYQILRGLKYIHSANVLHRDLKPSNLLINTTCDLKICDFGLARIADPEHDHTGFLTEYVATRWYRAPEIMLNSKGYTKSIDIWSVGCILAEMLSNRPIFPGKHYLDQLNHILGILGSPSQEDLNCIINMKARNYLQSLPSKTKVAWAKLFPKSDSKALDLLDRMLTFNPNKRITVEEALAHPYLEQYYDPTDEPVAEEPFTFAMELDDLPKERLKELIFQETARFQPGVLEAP
Chain of Fibroblast growth factor receptor 1 (Homo sapiens) (P11362 22-822 limits assumed): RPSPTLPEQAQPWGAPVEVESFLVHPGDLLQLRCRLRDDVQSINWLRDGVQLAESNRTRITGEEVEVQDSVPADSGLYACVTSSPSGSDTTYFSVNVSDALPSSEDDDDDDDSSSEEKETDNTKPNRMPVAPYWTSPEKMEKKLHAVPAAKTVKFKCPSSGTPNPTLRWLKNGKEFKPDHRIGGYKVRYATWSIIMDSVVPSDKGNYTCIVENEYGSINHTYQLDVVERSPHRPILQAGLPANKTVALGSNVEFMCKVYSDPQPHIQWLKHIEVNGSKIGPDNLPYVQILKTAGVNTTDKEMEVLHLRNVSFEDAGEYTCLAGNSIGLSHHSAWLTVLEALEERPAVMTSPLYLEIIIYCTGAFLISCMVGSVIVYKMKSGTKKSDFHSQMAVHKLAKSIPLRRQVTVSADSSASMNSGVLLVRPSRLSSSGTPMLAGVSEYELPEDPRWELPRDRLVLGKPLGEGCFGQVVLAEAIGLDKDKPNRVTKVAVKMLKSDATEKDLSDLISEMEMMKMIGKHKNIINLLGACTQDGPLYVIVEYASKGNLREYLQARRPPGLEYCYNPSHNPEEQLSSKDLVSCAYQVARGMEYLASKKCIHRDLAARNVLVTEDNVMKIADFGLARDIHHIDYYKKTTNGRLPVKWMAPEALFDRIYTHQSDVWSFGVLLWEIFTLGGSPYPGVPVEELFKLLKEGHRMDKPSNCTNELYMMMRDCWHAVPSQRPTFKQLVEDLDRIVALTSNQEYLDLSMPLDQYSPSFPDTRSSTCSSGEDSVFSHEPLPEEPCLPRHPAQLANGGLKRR
Chain of Hepatocyte growth factor receptor (Homo sapiens) (P08581 whole entry): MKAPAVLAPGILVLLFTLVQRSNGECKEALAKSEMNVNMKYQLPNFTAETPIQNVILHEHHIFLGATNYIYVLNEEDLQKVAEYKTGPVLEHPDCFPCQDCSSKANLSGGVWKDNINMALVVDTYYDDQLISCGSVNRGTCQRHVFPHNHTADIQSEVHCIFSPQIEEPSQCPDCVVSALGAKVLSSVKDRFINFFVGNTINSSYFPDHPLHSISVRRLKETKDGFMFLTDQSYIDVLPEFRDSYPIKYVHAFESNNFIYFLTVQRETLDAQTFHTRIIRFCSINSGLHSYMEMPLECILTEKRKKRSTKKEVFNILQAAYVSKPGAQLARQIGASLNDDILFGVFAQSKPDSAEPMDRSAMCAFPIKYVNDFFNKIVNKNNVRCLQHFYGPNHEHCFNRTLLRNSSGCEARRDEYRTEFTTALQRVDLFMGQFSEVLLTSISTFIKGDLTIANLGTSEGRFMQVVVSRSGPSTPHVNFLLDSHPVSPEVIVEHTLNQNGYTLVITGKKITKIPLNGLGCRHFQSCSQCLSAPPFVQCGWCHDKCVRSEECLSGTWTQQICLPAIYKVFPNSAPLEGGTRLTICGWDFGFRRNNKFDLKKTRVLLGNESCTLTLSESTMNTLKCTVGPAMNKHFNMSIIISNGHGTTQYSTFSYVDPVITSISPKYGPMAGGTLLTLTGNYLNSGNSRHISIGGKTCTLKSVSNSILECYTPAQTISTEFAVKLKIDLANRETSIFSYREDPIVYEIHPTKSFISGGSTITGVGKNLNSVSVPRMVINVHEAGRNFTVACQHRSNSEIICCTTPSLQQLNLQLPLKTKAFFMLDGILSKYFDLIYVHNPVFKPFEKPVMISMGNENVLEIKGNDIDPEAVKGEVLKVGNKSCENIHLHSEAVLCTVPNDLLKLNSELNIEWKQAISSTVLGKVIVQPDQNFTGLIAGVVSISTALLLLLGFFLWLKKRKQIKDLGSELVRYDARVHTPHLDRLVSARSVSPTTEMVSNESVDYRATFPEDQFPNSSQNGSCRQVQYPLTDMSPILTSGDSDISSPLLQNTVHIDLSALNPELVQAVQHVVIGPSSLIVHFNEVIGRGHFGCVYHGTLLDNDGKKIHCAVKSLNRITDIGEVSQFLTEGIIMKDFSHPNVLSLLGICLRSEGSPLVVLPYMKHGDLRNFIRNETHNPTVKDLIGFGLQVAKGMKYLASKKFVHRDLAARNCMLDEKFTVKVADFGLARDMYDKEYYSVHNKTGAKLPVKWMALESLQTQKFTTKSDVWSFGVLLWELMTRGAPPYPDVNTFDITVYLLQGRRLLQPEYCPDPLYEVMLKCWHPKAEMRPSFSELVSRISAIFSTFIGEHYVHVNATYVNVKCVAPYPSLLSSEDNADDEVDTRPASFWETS

inhibition [1] [%] | IC50 [2] [µM] | inhibition [3] [%] | IC50 [4] [µM] | inhibition [5] [%] | IC50 [6] [µM] | inhibition [7] [%] | inhibition [8] [%] | inhibition [9] [%] | inhibition [10] [%] | inhibition [11] [%] | inhibition [12] [%] | IC50 [13] [µM] | inhibition [14] [%] | inhibition [16] [%] | inhibition [17] [%] | inhibition [18] [%] | Compound | IC50 [15] [µM]
5 | 0.53 | 18 | 13.5 | 50 | 0.32 | 12 | -4 | 36 | 4 | -1 | 18 | 0.82 | 3 | 0 | – | – | Cc1ccc2nc3nc(NCc4ccc(CN5CCN(C)CC5)cc4)[nH]c(=O)c3cc2c1 | 10.5
– | 5.73 | – | > 50 | – | 4.83 | – | – | – | – | – | – | 5.78 | – | – | – | – | COc1ccc2nc3nc(NC(C)c4ccccc4)[nH]c(=O)c3nc2c1 (configuration not stated) | > 50
– | 0.17 | – | – | – | – | – | – | – | – | – | – | – | – | – | – | – | Cc1ccc2nc3nc(NCCO)[nH]c(=O)c3cc2c1 | –
6 | 0.62 | 9 | 26.8 | 37 | 0.54 | 16 | -5 | 60 | 8 | 11 | 14 | 0.72 | 5 | -6 | – | – | CN1CCN(Cc2ccc(CNc3nc4nc5ccc(Cl)cc5cc4c(=O)[nH]3)cc2)CC1 | > 50
– | 1.49 | – | > 50 | – | 2.01 | – | – | – | – | – | – | 1.53 | – | – | – | – | O=c1[nH]c(NCc2ccc(CN3CCOCC3)cc2)nc2nc3ccccc3nc12 | > 50
– | 0.8 | – | 17.3 | – | 0.9 | – | – | – | – | – | – | 0.93 | – | – | – | – | COc1ccc(CCN2CCC(Nc3nc4nc5ccc(OC)cc5nc4c(=O)[nH]3)CC2)cc1 | 33.1
-2 | 7.12 | 10 | 3.43 | 1 | 8.9 | 9 | – | – | – | 10 | 10 | 19.7 | 10 | 1 | -2 | 11 | Cc1ccc(NC(=O)c2ccc(CN3CCN(C)CC3)cc2)cc1Nc1nccc(-c2cccnc2)n1 [IMATINIB] | –
